The text below walks through data of ChEMBL document CHEMBL3593208 (Bioorg Med Chem, 2015).

The target in test [1] is T1, Histone deacetylase 8 (Homo sapiens, UniProt Q9BY41).
T1 sequence (Q9BY41 whole entry): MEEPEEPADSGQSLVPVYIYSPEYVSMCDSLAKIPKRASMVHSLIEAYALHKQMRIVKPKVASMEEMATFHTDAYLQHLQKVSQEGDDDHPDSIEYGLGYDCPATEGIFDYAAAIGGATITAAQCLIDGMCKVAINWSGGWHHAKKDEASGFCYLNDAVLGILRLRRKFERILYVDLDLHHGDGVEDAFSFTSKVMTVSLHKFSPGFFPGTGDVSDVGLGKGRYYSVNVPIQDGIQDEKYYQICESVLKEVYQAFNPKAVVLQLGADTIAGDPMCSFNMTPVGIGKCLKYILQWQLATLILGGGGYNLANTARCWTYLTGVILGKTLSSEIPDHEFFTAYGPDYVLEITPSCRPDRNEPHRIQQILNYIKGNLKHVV
As to the kind of experiment: Inhibition of recombinant full-length HDAC8 (unknown origin) using MAZ1600/MAZ1675 as substrate assessed as release of 7 amino-4-methylcoumarin measured every 5 mins by fluorescence assay. A digest of the protocol:
(§1)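 AMC release after deacetylase plus trypsin action read every 5 min. First derivative in the linear range used. Replicates normalised to DMSO controls (<0.5%). IC50 by logistic regression, unconstrained max/min.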

A short description of test [2]: Cytotoxicity against human NMC-797 cells assessed as cell viability after 48 hrs by luminescence assay. It is filed as functional, cell-based. The conditions noted are these: NMC-797, 48 h; for pIC50: read-out: IC50; for IC50: read-out: pIC50 (converted). The gist of the method:
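797 cells seeded at 2.0×10^4 cells/well in 384-well plates. Compound was pin-transferred in a dose-response series with 0.02% DMSO final and incubated 48 h. Viability was read as ATP-dependent luminescence. IC50 was estimated by logistic regression of replicate measurements against dose, with standard error of logIC50.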

The nature of test [3]: Cytotoxicity against human NMC-10326 cells assessed as cell viability after 48 hrs by luminescence assay. In kind it is functional, cell-based. The conditions noted are these: for pIC50: read-out: IC50; for IC50: read-out: pIC50 (converted). A digest of the protocol: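 Cells seeded in 384-well plates at 2.0×10^4 cells/well; compound pin-transferred in a dose series, final DMSO 0.02%. After 48 h exposure, viability read as ATP-dependent luminescence (ATPLite). IC50 estimated from replicate measurements by logistic regression.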

The target in test [4] is Histone deacetylase 2 (Homo sapiens, UniProt Q92769). As to the kind of experiment: Inhibition of recombinant full-length HDAC2 (unknown origin) using MAZ1600/MAZ1675 as substrate assessed as release of 7 amino-4-methylcoumarin measured every 5 mins by fluorescence assay. The gist of the method: as §1
Chain of Histone deacetylase 2 (Q92769 whole entry): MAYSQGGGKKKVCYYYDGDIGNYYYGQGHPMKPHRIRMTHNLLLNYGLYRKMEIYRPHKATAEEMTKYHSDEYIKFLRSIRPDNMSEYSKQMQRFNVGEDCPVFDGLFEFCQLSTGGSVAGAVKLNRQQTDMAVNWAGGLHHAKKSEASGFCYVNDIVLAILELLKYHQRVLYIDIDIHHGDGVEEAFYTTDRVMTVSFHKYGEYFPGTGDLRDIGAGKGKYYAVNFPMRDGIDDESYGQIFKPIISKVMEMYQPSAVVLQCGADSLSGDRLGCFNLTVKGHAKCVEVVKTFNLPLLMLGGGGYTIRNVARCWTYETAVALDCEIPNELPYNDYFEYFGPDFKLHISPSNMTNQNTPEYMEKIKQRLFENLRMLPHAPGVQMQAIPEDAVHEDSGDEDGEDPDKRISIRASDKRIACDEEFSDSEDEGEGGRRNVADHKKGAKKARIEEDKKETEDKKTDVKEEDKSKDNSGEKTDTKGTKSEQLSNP
Test [5] has as its target Histone deacetylase 3 (Homo sapiens, UniProt O15379). Nature of the test: Inhibition of recombinant full-length HDAC3 (unknown origin) using MAZ1600/MAZ1675 as substrate assessed as release of 7 amino-4-methylcoumarin measured every 5 mins by fluorescence assay.
Test [6] deals with Histone deacetylase 1 (Homo sapiens, UniProt Q13547). As to the kind of experiment: Inhibition of recombinant full-length HDAC1 (unknown origin) using MAZ1600/MAZ1675 as substrate assessed as release of 7 amino-4-methylcoumarin measured every 5 mins by fluorescence assay. A digest of the protocol: as §1
Chain of Histone deacetylase 1 (Q13547 whole entry): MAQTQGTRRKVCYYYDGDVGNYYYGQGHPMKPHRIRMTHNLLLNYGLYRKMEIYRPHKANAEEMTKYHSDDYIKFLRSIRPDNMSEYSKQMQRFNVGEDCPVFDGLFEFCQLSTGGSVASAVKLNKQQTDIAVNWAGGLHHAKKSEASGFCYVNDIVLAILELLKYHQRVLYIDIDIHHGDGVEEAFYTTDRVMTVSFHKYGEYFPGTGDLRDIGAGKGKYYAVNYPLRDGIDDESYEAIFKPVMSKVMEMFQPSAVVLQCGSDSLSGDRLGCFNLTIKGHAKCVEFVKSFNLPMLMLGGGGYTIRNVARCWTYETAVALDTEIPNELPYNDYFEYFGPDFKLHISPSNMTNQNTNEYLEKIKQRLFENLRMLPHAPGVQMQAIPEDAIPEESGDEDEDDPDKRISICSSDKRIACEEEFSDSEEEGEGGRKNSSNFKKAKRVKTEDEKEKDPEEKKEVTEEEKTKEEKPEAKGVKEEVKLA
In test [7] the target is T2, Protein deacetylase HDAC6 (Homo sapiens, UniProt Q9UBN7).
T2 sequence (Q9UBN7 whole entry): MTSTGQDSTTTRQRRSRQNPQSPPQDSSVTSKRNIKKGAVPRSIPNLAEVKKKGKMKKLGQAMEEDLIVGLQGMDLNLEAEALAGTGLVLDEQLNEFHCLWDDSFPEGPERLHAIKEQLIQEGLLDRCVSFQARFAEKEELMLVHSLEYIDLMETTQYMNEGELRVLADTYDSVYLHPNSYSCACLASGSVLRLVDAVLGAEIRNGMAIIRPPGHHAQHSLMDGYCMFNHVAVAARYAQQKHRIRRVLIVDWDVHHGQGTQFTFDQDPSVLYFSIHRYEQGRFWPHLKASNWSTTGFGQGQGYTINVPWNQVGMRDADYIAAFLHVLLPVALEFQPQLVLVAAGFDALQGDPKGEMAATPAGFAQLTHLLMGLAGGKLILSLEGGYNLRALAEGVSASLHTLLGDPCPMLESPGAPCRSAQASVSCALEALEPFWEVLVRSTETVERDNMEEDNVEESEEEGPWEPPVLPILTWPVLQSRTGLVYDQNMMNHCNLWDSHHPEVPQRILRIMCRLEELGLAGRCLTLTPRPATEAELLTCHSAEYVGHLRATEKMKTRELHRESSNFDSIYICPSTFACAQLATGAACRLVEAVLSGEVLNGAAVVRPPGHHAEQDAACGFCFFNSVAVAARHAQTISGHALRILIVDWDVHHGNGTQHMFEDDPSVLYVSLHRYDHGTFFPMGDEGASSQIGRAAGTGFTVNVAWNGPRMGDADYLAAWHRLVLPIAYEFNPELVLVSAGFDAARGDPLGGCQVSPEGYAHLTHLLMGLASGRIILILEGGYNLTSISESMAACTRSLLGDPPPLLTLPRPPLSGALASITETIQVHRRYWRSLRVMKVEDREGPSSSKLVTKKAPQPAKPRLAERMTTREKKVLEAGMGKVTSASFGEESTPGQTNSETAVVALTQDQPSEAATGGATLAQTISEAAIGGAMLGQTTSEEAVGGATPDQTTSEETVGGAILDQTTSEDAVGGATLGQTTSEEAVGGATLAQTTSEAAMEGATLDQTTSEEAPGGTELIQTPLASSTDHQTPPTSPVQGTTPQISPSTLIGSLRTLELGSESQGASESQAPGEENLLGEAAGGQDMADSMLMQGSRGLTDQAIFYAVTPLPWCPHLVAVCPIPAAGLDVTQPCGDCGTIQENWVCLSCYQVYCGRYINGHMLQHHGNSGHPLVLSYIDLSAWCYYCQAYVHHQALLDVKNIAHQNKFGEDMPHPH
As to the kind of experiment: Inhibition of recombinant full-length HDAC6 (unknown origin) using MAZ1600/MAZ1675 as substrate assessed as release of 7 amino-4-methylcoumarin measured every 5 mins by fluorescence assay. The gist of the method: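 AMC release after deacetylase/trypsin action read every 5 min. Linear-range first derivative normalised to DMSO controls (<0.5%). IC50 by unconstrained logistic regression.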

pIC50: −log10 of the molar value.

Chain of Histone deacetylase 3 (O15379 whole entry): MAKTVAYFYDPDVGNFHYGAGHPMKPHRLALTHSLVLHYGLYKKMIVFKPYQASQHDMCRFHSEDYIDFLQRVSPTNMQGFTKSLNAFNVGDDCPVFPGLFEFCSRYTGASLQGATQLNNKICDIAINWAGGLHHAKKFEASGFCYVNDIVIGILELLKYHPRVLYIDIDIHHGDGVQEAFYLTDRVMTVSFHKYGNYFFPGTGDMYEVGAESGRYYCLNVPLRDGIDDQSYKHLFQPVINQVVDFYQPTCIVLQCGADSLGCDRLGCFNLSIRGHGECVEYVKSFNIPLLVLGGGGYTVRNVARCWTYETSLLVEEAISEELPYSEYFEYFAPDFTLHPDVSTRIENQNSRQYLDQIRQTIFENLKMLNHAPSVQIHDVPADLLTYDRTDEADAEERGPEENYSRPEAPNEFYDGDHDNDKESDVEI

For `CC(C)[C@@H]1NC(=O)[C@]2(C)CSC(=N2)c2csc(n2)CNC(=O)C[C@@H](/C=C/CCS)NC1=O`, the values for the pIC50 in test [1], in test [2] and in test [3] were 6.59, 5.76 and 4.92, respectively. The IC50 is 1730 nM in test [2] and 11900 nM in test [3].
Consider `CCCCCCCC(=O)SCC/C=C/[C@@H]1CC(=O)NCc2cccc(n2)C2=N[C@@](C)(CS2)C(=O)N[C@@H](C(C)C)C(=O)O1`, for which the figures for the pIC50 in test [4], in test [5] and in test [6] were 6.46, 6.48 and 6.69, respectively.
For `CC(C)[C@@H]1NC(=O)[C@]2(C)CSC(=N2)c2cccc(n2)CNC(=O)C[C@@H](/C=C/CCS)OC1=O`, the pIC50 in test [1] was 6.47; in test [2] it was 6.66; in test [5], 8.51; in test [3], 6.54; in test [7], 7.31. For the same molecule, the IC50 was 222 nM in test [2] and 298 nM in test [3].
Regarding `CCCCCCCC(=O)SCC/C=C/[C@@H]1CC(=O)NCc2cc(ccn2)C2=N[C@@](C)(CS2)C(=O)N[C@@H](C(C)C)C(=O)O1`, the pIC50 in test [4] is 6.18; in test [5], 6.50; in test [6], 6.47.
As to `CC(C)[C@@H]1NC(=O)[C@]2(C)CSC(=N2)c2ccnc(c2)CNC(=O)C[C@@H](/C=C/CCS)OC1=O`, the pIC50 in test [1] is 6.99; in test [4], 8.35; in test [2], 7.05; in test [5] it was 8.64; in test [3] it was 6.92; in test [7], 7.45. Also, the pIC50 in test [6] was 8.66. Also, the results for the IC50 in test [2] and in test [3] were 93.1 nM and 122 nM, respectively.
Consider `CCCCCCCC(=O)SCC/C=C/[C@@H]1CC(=O)NCc2cccc(n2)C2=N[C@@](C)(CS2)C(=O)N[C@@H](C(C)C)C(=O)N1`, for which the pIC50 was 6.33 in test [4], 6.48 in test [5] and 6.47 in test [6].
The matching figures for `CC(C)[C@@H]1NC(=O)[C@]2(C)CSC(=N2)c2cccc(n2)CNC(=O)C[C@@H](/C=C/CCS)NC1=O`: 7.16, 7.37 and 7.38.
Regarding `CCCCCCCC(=O)SCC/C=C/[C@@H]1CC(=O)NCc2cc(ccn2)C2=N[C@@](C)(CS2)C(=O)N[C@@H](C(C)C)C(=O)N1`, the pIC50 is 5.91 in test [4], 6.07 in test [5] and 6.09 in test [6].
For `CC(C)[C@@H]1NC(=O)[C@]2(C)CSC(=N2)c2ccnc(c2)CNC(=O)C[C@@H](/C=C/CCS)NC1=O`, the pIC50 is 5.83 in test [1]; 7.68 in test [4]; 7.84 in test [5]; 5.55 in test [7]; 7.88 in test [6].

What is called pIC50 is the negative decadic logarithm of the IC50, by convention in mol/L.
